Structures are written as SMILES. Non-standard residues stand in square brackets, D forms with d. Residues, ends and D or L forms follow the SMILES beside them. ξ: configuration not given here. *: point of attachment. Sta = CC(C)C[C@H](N)[C@@H](O)CC(=O)O; NMeH = CN[C@@H](Cc1c[nH]cn1)C(=O)O; NHCH2(2-pyridyl) = c1ccc(CN*)nc1; NMeF = CN[C@@H](Cc1ccccc1)C(=O)O; αMeF = C[C@](N)(Cc1ccccc1)C(=O)O; ξαMeF = CC(N)(Cc1ccccc1)C(=O)O; Boc = CC(C)(C)OC(=O)*

Pepsin A, sequence (P00791 whole entry): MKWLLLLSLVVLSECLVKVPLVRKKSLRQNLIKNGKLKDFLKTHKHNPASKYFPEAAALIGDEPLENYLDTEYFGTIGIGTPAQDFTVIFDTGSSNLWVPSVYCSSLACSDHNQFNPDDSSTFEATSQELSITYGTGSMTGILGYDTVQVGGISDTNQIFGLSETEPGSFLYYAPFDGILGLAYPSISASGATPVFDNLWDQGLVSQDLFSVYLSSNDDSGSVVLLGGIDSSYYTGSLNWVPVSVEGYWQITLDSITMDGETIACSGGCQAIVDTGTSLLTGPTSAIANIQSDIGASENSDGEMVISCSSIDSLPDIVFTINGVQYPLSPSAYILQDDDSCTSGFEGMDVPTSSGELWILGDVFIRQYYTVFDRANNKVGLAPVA

The first assay addresses T1, Cathepsin D (Bos taurus, UniProt P80209).
T1 sequence (P80209 whole entry): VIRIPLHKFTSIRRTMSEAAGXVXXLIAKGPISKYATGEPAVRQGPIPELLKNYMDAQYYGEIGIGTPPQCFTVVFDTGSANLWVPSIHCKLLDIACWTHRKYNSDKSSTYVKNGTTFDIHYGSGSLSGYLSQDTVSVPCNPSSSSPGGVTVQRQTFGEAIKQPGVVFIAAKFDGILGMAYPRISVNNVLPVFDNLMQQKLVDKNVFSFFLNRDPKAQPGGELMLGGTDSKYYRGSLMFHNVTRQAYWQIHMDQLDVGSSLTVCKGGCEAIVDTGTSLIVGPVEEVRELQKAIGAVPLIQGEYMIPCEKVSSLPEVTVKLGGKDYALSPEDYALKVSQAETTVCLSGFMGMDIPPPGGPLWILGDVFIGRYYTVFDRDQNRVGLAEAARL
The assay is described as follows: Inhibition of bovine cathepsin D.
The IC50 is the point on the concentration scale where inhibition reaches its midpoint. Read a low IC50 as greater potency in that assay. On to `CC[C@H](C)[C@H](NC(=O)[C@@H](C[C@H](O)[C@H](CC(C)C)NC(=O)[C@H](Cc1c[nH]cn1)N(C)C(=O)[C@H](Cc1ccccc1)NC(=O)[C@@H]1CCCN1C(=O)OC(C)(C)C)C(C)C)C(=O)NCc1ccccn1`, for which half-maximal inhibition (IC50) was put at 6300 nM. This counts as single-digit micromolar.

The next assay concerns the target T2, Renin (Homo sapiens, UniProt P00797).
T2 sequence (P00797 whole entry): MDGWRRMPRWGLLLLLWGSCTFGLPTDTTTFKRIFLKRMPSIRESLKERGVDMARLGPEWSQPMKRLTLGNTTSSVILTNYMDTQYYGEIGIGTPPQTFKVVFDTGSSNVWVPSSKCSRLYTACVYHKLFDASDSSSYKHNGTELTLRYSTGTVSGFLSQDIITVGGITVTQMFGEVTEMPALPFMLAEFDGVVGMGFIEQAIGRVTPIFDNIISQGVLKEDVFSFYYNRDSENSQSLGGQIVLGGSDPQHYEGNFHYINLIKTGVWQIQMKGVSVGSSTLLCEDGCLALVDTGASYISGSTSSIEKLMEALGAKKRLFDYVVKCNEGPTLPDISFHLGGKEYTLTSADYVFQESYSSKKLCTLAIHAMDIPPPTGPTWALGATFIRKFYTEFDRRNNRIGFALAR
The assay is described as follows: Inhibition of human plasma renin. The class given is cell-free. The essentials: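 Lyophilized human plasma with 0.1% EDTA as renin source. Plasma is combined with phenylmethylsulfonyl fluoride, maleate buffer pH 6.0 and inhibitor in 1% Tween 80/water, then incubated 90 min at 37 °C. Angiotensin I measured by radioimmunoassay. Percent inhibition taken vs control tubes; IC50 estimated graphically from 3–4 concentrations on a semilog plot.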
`CC[C@H](C)[C@H](NC(=O)C[C@H](O)[C@H](CC(C)C)NC(=O)[C@H](Cc1ccccc1)N(C)C(=O)[C@H](Cc1ccccc1)NC(=O)OC(C)(C)C)C(=O)NCc1ccccn1` (Boc-F[NMeF][Sta]I-{NHCH2(2-pyridyl)}) yielded a 50% inhibitory concentration (IC50) of 100 nM. `CC[C@H](C)[C@H](NC(=O)C[C@H](O)[C@H](CC(C)C)NC(=O)[C@H](Cc1ccccc1)NC(=O)C(C)(Cc1ccccc1)NC(=O)OC(C)(C)C)C(=O)NCc1ccccn1` (stereo partly drawn) (Boc-[ξαMeF]F[Sta]I-{NHCH2(2-pyridyl)}) came in with an IC50 of 6800 nM. Compared with the last molecule, the IC50 is about 68-fold higher. On the same count and under the same terms, the result for `CC[C@H](C)[C@H](NC(=O)C[C@H](O)[C@H](CC(C)C)NC(=O)[C@H](Cc1ccccc1)NC(=O)[C@H](Cc1ccccc1)NC(=O)OC(C)(C)C)C(=O)NCc1ccccn1` (Boc-FF[Sta]I-{NHCH2(2-pyridyl)}) reads 24 nM. Same read-out and setting: the result for `CC[C@H](C)[C@H](NC(=O)[C@@H](C[C@H](O)[C@H](CC(C)C)NC(=O)[C@H](Cc1c[nH]cn1)N(C)C(=O)[C@H](Cc1ccccc1)NC(=O)OC(C)(C)C)C(C)C)C(=O)NCc1ccccn1` reads 0.65 nM; that for `CCC(C)C(NC(=O)CC(O)C(CC(C)C)NC(=O)C(Cc1cnc[nH]1)N(C)C(=O)C(Cc1ccccc1)NC(=O)OC(C)(C)C)C(=O)NCc1ccccn1` (stereo not drawn), 120 nM. Same read-out and setting: next, `CC[C@H](C)[C@H](NC(=O)[C@@H](NC[C@H](CC(C)C)NC(=O)[C@H](Cc1c[nH]cn1)N(C)C(=O)[C@H](Cc1ccccc1)NC(=O)OC(C)(C)C)C(C)C)C(=O)NCc1ccccn1`: 450 nM; `CC[C@H](C)[C@H](NC(=O)C[C@H](O)[C@H](CC(C)C)NC(=O)[C@H](Cc1c[nH]cn1)NC(=O)[C@H](Cc1ccccc1)N(C)C(=O)OC(C)(C)C)C(=O)NCc1ccccn1` (Boc-[NMeF]H[Sta]I-{NHCH2(2-pyridyl)}): 720 nM; `CC[C@H](C)[C@H](NC(=O)[C@@H](NC[C@H](CC(C)C)NC(=O)[C@H](Cc1c[nH]cn1)N(C)C(=O)[C@H](Cc1ccccc1)NC(=O)[C@@H]1CCCN1C(=O)OC(C)(C)C)C(C)C)C(=O)NCc1ccccn1`: 68 nM. In the case of `CC[C@H](C)[C@H](NC(=O)C[C@H](O)[C@H](CC(C)C)NC(=O)[C@H](Cc1ccccc1)NC(=O)[C@H](Cc1ccccc1)N(C)C(=O)OC(C)(C)C)C(=O)NCc1ccccn1` (Boc-[NMeF]F[Sta]I-{NHCH2(2-pyridyl)}), the IC50 was determined as 340 nM.

Regarding `CC[C@H](C)[C@H](NC(=O)C[C@H](O)[C@H](CC(C)C)NC(=O)[C@](C)(Cc1ccccc1)NC(=O)[C@H](Cc1ccccc1)NC(=O)OC(C)(C)C)C(=O)NCc1ccccn1` (Boc-F[αMeF][Sta]I-{NHCH2(2-pyridyl)}), the IC50 is > 10000 nM. Still for that read-out and setting: next, `CC[C@H](C)[C@H](NC(=O)C[C@H](O)[C@H](CC(C)C)NC(=O)[C@H](Cc1c[nH]cn1)N(C)C(=O)[C@H](Cc1ccccc1)NC(=O)[C@@H]1CCCN1C(=O)OC(C)(C)C)C(=O)NCc1ccccn1` (Boc-PF[NMeH][Sta]I-{NHCH2(2-pyridyl)}): 190 nM.

For a further assay, the target named is Pepsin A (Sus scrofa, UniProt P00791). The assay is described as follows: Inhibition of porcine pepsin. The essentials:
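Porcine pepsin with porcine hemoglobin substrate in 0.02 M KCl-HCl buffer pH 2, with compounds dissolved in buffer. Incubation 25 min at 37 °C, then perchloric acid added and acid-soluble fraction absorbance read at 280 nm.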
`CC[C@H](C)[C@H](NC(=O)[C@@H](C[C@H](O)[C@H](CC(C)C)NC(=O)[C@H](Cc1c[nH]cn1)N(C)C(=O)[C@H](Cc1ccccc1)NC(=O)[C@@H]1CCCN1C(=O)OC(C)(C)C)C(C)C)C(=O)NCc1ccccn1` registered an IC50 of 6800 nM. In other words, the single-digit micromolar range.

Values taken from ChEMBL document CHEMBL1123253, “Design and synthesis of a potent and specific renin inhibitor with a prolonged duration of action in vivo” (J Med Chem, 1986).
